Assay results reported in ChEMBL document CHEMBL3425497, “Discovery of (R)-1-(3-((2-chloro-4-(((2-hydroxy-2-(8-hydroxy-2-oxo-1,2-dihydroquinolin-5-yl)ethyl)amino)methyl)-5-methoxyphenyl)amino)-3-oxopropyl)piperidin-4-yl [1,1'-biphenyl]-2-ylcarbamate (TD-5959, GSK961081, batefenterol): first-in-class dual pharmacology multivalent muscarinic antagonist and …” (J Med Chem, 2015).

What was measured:
[1] = biological target: Muscarinic acetylcholine receptor M3 (Homo sapiens, UniProt P20309); assay: Displacement of [3H]NMS from human muscarinic M3 receptor expressing CHO-K1 cells incubated for 60 mins or 6 hrs by liquid scintillation counting; assay type: cell-based
[2] = biological target: Beta-2 adrenergic receptor (Homo sapiens, UniProt P07550); assay: Agonist activity at human beta2 adrenergic receptor expressed in HEK293 cells assessed as cAMP accumulation using [125I]cAMP by scintillation counting; assay type: functional, cell-based
[3] = tested on: Cavia porcellus; assay: Bronchoprotection in male Duncan Hartley guinea pig bronchoconstriction einthoven model assessed as inhibition of methacholine-induced bronchoconstriction at 100 microg/ml, inhalation after 24 hrs by in vivo muscarinic acetylcholine receptor antagonist activity assay; assay type: functional; parameters: scale not given: the % may be the effect or the level left
Method in brief: (§1)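 Einthoven bronchoprotection in guinea pigs, read as % bronchoprotection 24 h after inhaled dosing. The TFA salt was used in the initial experiments. For one compound, the edisylate salt was compared with the TFA form. Group sizes were n = 3–8.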

[4] = tested on: Cavia porcellus; assay: Bronchoprotection in male Duncan Hartley guinea pig bronchoconstriction einthoven model assessed as inhibition of methacholine-induced bronchoconstriction at 100 microg/ml, inhalation after 24 hrs by in vivo beta2 adrenergic receptor agonist activity assay; assay type: functional; parameters: scale not given: the % may be the effect or the level left; method in brief: as §1
[5] = tested on: Cavia porcellus; assay: Bronchoprotection in male Duncan Hartley guinea pig bronchoconstriction einthoven model assessed as inhibition of methacholine-induced bronchoconstriction at 100 microg/ml, inhalation after 24 hrs by in vivo muscarinic antagonist and beta2 agonist activity assay; assay type: functional; parameters: scale not given: the % may be the effect or the level left; method in brief: as §1
[6] = tested on: Cavia porcellus; assay: Bronchoprotection in male Duncan Hartley guinea pig bronchoconstriction einthoven model assessed as inhibition of methacholine-induced bronchoconstriction at 100 microg/ml, inhalation after 1.5 hrs by in vivo muscarinic acetylcholine receptor antagonist activity assay; assay type: functional; parameters: scale not given: the % may be the effect or the level left
[7] = tested on: Cavia porcellus; assay: Bronchoprotection in male Duncan Hartley guinea pig bronchoconstriction einthoven model assessed as inhibition of methacholine-induced bronchoconstriction at 100 microg/ml, inhalation after 1.5 hrs by in vivo beta2 adrenergic receptor agonist activity assay; assay type: functional; parameters: scale not given: the % may be the effect or the level left

Sequence of Muscarinic acetylcholine receptor M3 (P20309 whole entry): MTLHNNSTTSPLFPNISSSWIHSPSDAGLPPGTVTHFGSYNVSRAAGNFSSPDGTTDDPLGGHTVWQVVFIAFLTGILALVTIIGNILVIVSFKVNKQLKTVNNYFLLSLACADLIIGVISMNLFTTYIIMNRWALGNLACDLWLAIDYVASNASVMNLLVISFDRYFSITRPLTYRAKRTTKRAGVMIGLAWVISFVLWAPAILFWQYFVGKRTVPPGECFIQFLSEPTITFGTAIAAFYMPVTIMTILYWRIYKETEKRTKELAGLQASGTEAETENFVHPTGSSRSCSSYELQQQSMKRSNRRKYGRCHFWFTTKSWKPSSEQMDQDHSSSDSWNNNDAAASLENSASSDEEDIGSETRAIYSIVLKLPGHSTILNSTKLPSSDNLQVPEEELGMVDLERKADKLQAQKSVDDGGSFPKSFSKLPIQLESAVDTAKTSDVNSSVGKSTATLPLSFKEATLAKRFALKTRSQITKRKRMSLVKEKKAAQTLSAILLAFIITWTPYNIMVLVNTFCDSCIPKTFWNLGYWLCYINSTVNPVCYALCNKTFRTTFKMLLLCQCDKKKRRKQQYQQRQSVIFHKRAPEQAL
Sequence of Beta-2 adrenergic receptor (P07550 whole entry): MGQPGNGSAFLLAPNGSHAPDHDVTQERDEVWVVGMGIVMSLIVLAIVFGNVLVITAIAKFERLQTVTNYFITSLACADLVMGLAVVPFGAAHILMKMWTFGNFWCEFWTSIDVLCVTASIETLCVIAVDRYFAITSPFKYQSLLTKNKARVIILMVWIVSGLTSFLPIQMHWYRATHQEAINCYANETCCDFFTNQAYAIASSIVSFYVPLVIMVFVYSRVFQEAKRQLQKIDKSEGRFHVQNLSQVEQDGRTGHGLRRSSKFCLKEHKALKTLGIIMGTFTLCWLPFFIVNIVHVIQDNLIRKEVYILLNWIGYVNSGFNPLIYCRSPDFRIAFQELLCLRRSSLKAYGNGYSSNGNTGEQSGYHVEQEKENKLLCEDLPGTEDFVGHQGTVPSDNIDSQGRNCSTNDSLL

| SMILES | Ki [1] | EC50 [2] | Activity [3] | Activity [4] | Activity [5] | Activity [6] | Activity [7] |
| --- | --- | --- | --- | --- | --- | --- | --- |
| COc1cc(C(=O)NCCN2CCC(OC(=O)Nc3ccccc3-c3ccccc3)CC2)ccc1CNC[C@H](O)c1ccc(O)c2[nH]c(=O)ccc12 | 6310 pM | 1580 pM | – | – | – | – | – |
| COc1c(CNC[C@H](O)c2ccc(O)c3[nH]c(=O)ccc23)ccc(NC(=O)CCN2CCC(OC(=O)Nc3ccccc3-c3ccccc3)CC2)c1Cl | 631 pM | 398 pM | – | – | – | – | – |
| CN(CCN1CCC(OC(=O)Nc2ccccc2-c2ccccc2)CC1)C(=O)c1ccc(CNC[C@H](O)c2ccc(O)c3[nH]c(=O)ccc23)cc1 | 794 pM | 251 pM | – | – | – | – | – |
| O=C(CCN1CCC(OC(=O)Nc2ccccc2-c2ccccc2)CC1)Nc1ccc(CNC[C@H](O)c2ccc(O)c3[nH]c(=O)ccc23)c(Cl)c1 | 200 pM | 501 pM | – | – | – | – | – |
| COc1ccc(NC(=O)CCN2CCC(OC(=O)Nc3ccccc3-c3ccccc3)CC2)cc1CCNC[C@H](O)c1ccc(O)c2[nH]c(=O)ccc12 | 2000 pM | 794 pM | – | – | – | – | – |
| O=C(CCN1CCC(OC(=O)Nc2ccccc2-c2ccccc2)CC1)N[C@H]1CC[C@H](CNC[C@H](O)c2ccc(O)c3[nH]c(=O)ccc23)CC1 | 316 pM | 158 pM | – | – | – | – | – |
| COc1cc(NC(=O)CCN2CCC(OC(=O)Nc3ccccc3-c3ccccc3)CC2)c(C)cc1CNC[C@H](O)c1ccc(O)c2[nH]c(=O)ccc12 | 316 pM | 316 pM | – | – | – | – | – |
| COc1cc(N(C)C(=O)CCN2CCC(OC(=O)Nc3ccccc3-c3ccccc3)CC2)c(Cl)cc1CNC[C@H](O)c1ccc(O)c2[nH]c(=O)ccc12 | 316 pM | 794 pM | – | – | – | – | – |
| Cc1cc(NC(=O)CCN2CCC(OC(=O)Nc3ccccc3-c3ccccc3)CC2)ccc1CNC[C@H](O)c1ccc(O)c2[nH]c(=O)ccc12 | 1260 pM | 200 pM | – | – | – | – | – |
| COc1c(CNC[C@H](O)c2ccc(O)c3[nH]c(=O)ccc23)ccc(NC(=O)CCN2CCC(OC(=O)Nc3ccccc3-c3ccccc3)CC2)c1C | 501 pM | 251 pM | – | – | – | – | – |
| O=C(Nc1ccccc1-c1ccccc1)OC1CCN(CCCCCCCCCNC[C@H](O)c2ccc(O)c3[nH]c(=O)ccc23)CC1 | – | – | 72% | 10% | – | 94% | 63% |
| COc1cc(CNC[C@H](O)c2ccc(O)c3[nH]c(=O)ccc23)ccc1NC(=O)CCN1CCC(OC(=O)Nc2ccccc2-c2ccccc2)CC1 | 1580 pM | 501 pM | 22% | 33% | – | – | – |

The remaining compounds from weak to strong by Ki [1], led by results:

| Ki [1] | EC50 [2] | SMILES | Activity [3] | Activity [4] | Activity [5] | Activity [6] | Activity [7] |
| --- | --- | --- | --- | --- | --- | --- | --- |
| 7940 pM | 1260 pM | COc1ccc(CCNC[C@H](O)c2ccc(O)c3[nH]c(=O)ccc23)cc1NC(=O)CCN1CCC(OC(=O)Nc2ccccc2-c2ccccc2)CC1 | – | – | – | – | – |
| 3160 pM | 158 pM | Cc1cc(C(=O)NCCN2CCC(OC(=O)Nc3ccccc3-c3ccccc3)CC2)c(C)cc1CNC[C@H](O)c1ccc(O)c2[nH]c(=O)ccc12 | – | – | – | – | – |
| 631 pM | 50100 pM | COc1cc(N(C)C(=O)CCN2CCC(OC(=O)Nc3ccccc3-c3ccccc3)CC2)ccc1CNC[C@H](O)c1ccc(O)c2[nH]c(=O)ccc12 | – | – | – | – | – |
| 631 pM | 501 pM | O=C(Nc1ccccc1-c1ccccc1)OC1CCN(CCNC(=O)c2ccc(CNC[C@H](O)c3ccc(O)c4[nH]c(=O)ccc34)cc2)CC1 | 74% | 20% | – | – | – |
| 200 pM | 3980 pM | Cc1cc(CNC[C@H](O)c2ccc(O)c3[nH]c(=O)ccc23)ccc1N(C)C(=O)CCN1CCC(OC(=O)Nc2ccccc2-c2ccccc2)CC1 | – | – | – | – | – |
| 200 pM | 251 pM | O=C(CCN1CCC(OC(=O)Nc2ccccc2-c2ccccc2)CC1)Nc1ccc(CNC[C@H](O)c2ccc(O)c3[nH]c(=O)ccc23)cc1Cl | – | 25% | – | – | – |
| 100 pM | 126 pM | O=C(CCN1CCC(OC(=O)Nc2ccccc2-c2ccccc2)CC1)NCCCCCNC[C@H](O)c1ccc(O)c2[nH]c(=O)ccc12 | – | – | – | – | – |
| 50.1 pM | 200 pM | Cc1cc(CNC[C@H](O)c2ccc(O)c3[nH]c(=O)ccc23)ccc1NC(=O)CCN1CCC(OC(=O)Nc2ccccc2-c2ccccc2)CC1 | 92% | 20% | 96% | – | – |
